Measurements from ChEMBL document CHEMBL5113533 (J Med Chem, 2022).
pIC50: −log10 of the molar value. Active and inactive are the calls of the source. No cut-off for these calls is given here.

Assays:
[1] = molecular target: MAP kinase-activated protein kinase 2 (Homo sapiens) (UniProt P49137); assay: Inhibition of MK2 in Escherichia coli -stimulated human THP-1 cells assessed as reduction in p38alpha MAPK phosphorylation at 1 uM pretreated for 1 hr followed by Escherichia coli stimulation and measured up to 15 mins by western blot analysis; format: cell-based; conditions: time 1.15 hrs
THP-1 [2] = assay: Antiinflammatory activity against Escherichia coli induced human THP-1 cells assessed as reduction in proinflammatory phenotype at 1 uM for 1 hr followed by Escherichia coli stimulation and measured upto 24 hrs by MALDI-TOF MS analysis; format: functional, cell-based
Method in brief: (§1)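 THP-1 cells pre-treated with compound for 1 h, then infected with live E. coli (MOI 2), spun 500g 5 min, left 15 or 30 min for uptake, then 100 μg/mL gentamicin for 1 h and 20 μg/mL gentamicin thereafter, up to 24 h. Pellets frozen on dry ice, thawed, washed in 100 mM Tris–HCl pH 7.5 at 4 °C, and read by MALDI-TOF MS as the normalized m/z 4964/4632 ratio.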

[3] = molecular target: Mitogen-activated protein kinase 14 (Homo sapiens) (UniProt Q16539); assay: Binding affinity to P38alpha (unknown origin) measured at 0.05 to 333.33 nM after 600 secs by SPR analysis; conditions: dose 0.05-333.33 nM, time 600.0 sec
Method in brief: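 Biotinylated avidin-p38α was captured on a streptavidin chip from 50 μg/mL, reaching about 7719 RU. A 10-point series (0.05–333.33 nM) ran multicycle at 2 °C against a control surface: 90 s injection at 30 μL/min, then 600 s dissociation.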

THP-1 [4] = assay: Inhibition of human Escherichia coli stimulated monocyte activation in human THP-1 cells assessed as increase in ROCK1 expression level at 5 uM pretreated for 1 hr and measured up to 24 hrs; format: functional, cell-based
Method in brief: (§2)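 THP-1 cells pre-treated 1 h with 5 μM compound, then live E. coli up to 24 h. Label-free quantitative proteomics: S-Trap digestion (TCEP reduction, N-ethylmaleimide alkylation, trypsin 2 h at 47 °C), Orbitrap LC–MS/MS with a 180 min gradient. Changes called at FDR <0.05 and 1.5-fold.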

OCI-AML2 [5] = assay: Antiinflammatory activity against Escherichia coli-stimulated human OCI-AML2 cells assessed reduction in TNFalpha level measured at 24 hrs by ELISA analysis; format: functional, cell-based
Method in brief: (§3)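 OCI-AML2 cells stimulated with live E. coli (MOI 2, gentamicin protection). TNF-α, IL-6 and IL-1β in culture supernatant measured by ELISA at 24 h post-treatment, 450 nm with 540 nm correction, four biological replicates.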

[6] = molecular target: MAP kinase-activated protein kinase 2 (Homo sapiens) (UniProt P49137); assay: Inhibition of MK2 in Escherichia coli -stimulated human THP-1 cells assessed as reduction in p38alpha MAPK phosphorylation at 5 uM pretreated for 1 hr followed by Escherichia coli stimulation and measured up to 15 mins by western blot analysis; format: cell-based; conditions: time 1.15 hrs
THP-1 [7] = assay: Antiinflammatory activity against LPS-stimulated human THP-1 cells assessed as TNF-alpha secretion pretreated for 1 hr followed by LPS stimulation and measured upto 24 hrs by ELISA analysis; format: functional, cell-based
Method in brief: (§4)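 THP-1 cells pre-treated with compound for 1 h (5 μM or 1 μM, depending on the compound), then stimulated with 100 ng/mL LPS. Culture supernatant was taken at 24 h, and TNF-α, IL-6 or IL-1β was measured by sandwich ELISA at 450 nm with 540 nm correction; four biological replicates.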

THP-1 [8] = assay: Antiinflammatory activity against LPS-stimulated human THP-1 cells assessed as reduction in IL-6 level pretreated for 1 hr followed by LPS stimulation and measured upto 24 hrs by ELISA analysis; format: functional, cell-based; method in brief: as §4
THP-1 [9] = assay: Antiinflammatory activity against Escherichia coli induced human THP-1 cells assessed as reduction in proinflammatory phenotype at 5 uM for 1 hr followed by Escherichia coli stimulation and measured upto 24 hrs by MALDI-TOF MS analysis; format: functional, cell-based; method in brief: as §1
THP-1 [10] = assay: Inhibition of P38 MAPK pathway in Escherichia coli-stimulated human THP-1 cells assessed as reduction in IL-6 expression at 5 uM pretreated for 1 hr followed by Escherichia coli stimulation and measured up to 24 hrs by ELISA analysis
Method in brief: (§5)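 THP-1 cells pre-treated 1 h with 5 μM compound, then infected with live E. coli (MOI 2), followed by gentamicin killing of extracellular bacteria. TNF-α, IL-6 or IL-1β in supernatant measured by ELISA at 24 h, absorbance at 450 nm with 540 nm correction.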

THP-1 [11] = assay: Inhibition of human Escherichia coli stimulated monocyte activation in human THP-1 cells assessed as increase in Filamin-B expression level at 5 uM pretreated for 1 hr and measured up to 24 hrs; format: functional, cell-based; method in brief: as §2
NCI-H929 = assay: Inhibition of MK2 in Escherichia coli-stimulated human NCI-H929 cells assessed as reduction in MK2 phosphorylation pretreated for 1 hr followed by Escherichia coli stimulation and measured up to 15 mins by western blot analysis; format: cell-based; conditions: time 1.15 hrs
THP-1 [12] = assay: Inhibition of human Escherichia coli stimulated monocyte activation in human THP-1 cells assessed as decrease in MMP9 expression level at 5 uM pretreated for 1 hr and measured up to 24 hrs; format: functional, cell-based; method in brief: as §2
THP-1 [13] = assay: Inhibition of human Escherichia coli stimulated monocyte activation in human THP-1 cells assessed as upregulation of MMP9 expression level at 5 uM pretreated for 1 hr and measured up to 24 hrs; format: functional, cell-based; method in brief: as §2
THP-1 [14] = assay: Inhibition of human Escherichia coli stimulated monocyte activation in human THP-1 cells assessed as decrease in CD14 expression level at 5 uM pretreated for 1 hr and measured up to 24 hrs; format: functional, cell-based
THP-1 [15] = assay: Inhibition of human Escherichia coli stimulated monocyte activation in human THP-1 cells assessed as decrease in ICAM-1 expression level at 5 uM pretreated for 1 hr and measured up to 24 hrs; format: functional, cell-based
THP-1 [16] = assay: Inhibition of human Escherichia coli stimulated monocyte activation in human THP-1 cells assessed as […] of CD44 expression level at 5 uM pretreated for 1 hr and measured up to 24 hrs; format: functional, cell-based
THP-1 [17] = assay: Antiinflammatory activity against LPS-stimulated human THP-1 cells assessed as disappearance inflammatory phenotype at 5 uM pretreated for 1 hr followed by LPS stimulation and measured upto 24 hrs by ELISA analysis; format: functional, cell-based
[18] = tested on: Acute myeloid leukemic cell; assay: Antiinflammatory activity against LPS-stimulated patient derived primary AML cells assessed reduction in TNFalpha level measured at 24 hrs by ELISA analysis; format: functional, cell-based; conditions: Homo sapiens
Method in brief: (§6)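 CD14+ monocytes from healthy-donor blood (Lymphoprep, then pan-monocyte isolation) or patient AML cells (cultured in IMDM with 20% FBS, IL-3 and SCF). Cells pre-treated 1 h with 5 μM or 1 μM compound, then 100 ng/mL LPS; TNF-α in supernatant measured by ELISA at 24 h. Four (monocytes) or two (AML) biological replicates, error shown as SD.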

OCI-AML2 [19] = assay: Antiinflammatory activity against Escherichia coli-stimulated human OCI-AML2 cells assessed reduction in IL-6 level measured at 24 hrs by ELISA analysis; format: functional, cell-based; method in brief: as §3
THP-1 [20] = assay: Antiinflammatory activity against LPS-stimulated human THP-1 cells assessed as reduction in IL-1beta level pretreated for 1 hr followed by LPS stimulation and measured upto 24 hrs by ELISA analysis; format: functional, cell-based; method in brief: as §4
Monocyte = assay: Antiinflammatory activity against LPS-stimulated human primary monocyte cells assessed reduction in TNFalpha level measured at 24 hrs by ELISA analysis; format: functional, cell-based; method in brief: as §6
THP-1 [21] = assay: Inhibition of P38 MAPK pathway in Escherichia coli-stimulated human THP-1 cells assessed as reduction in TNFalpha expression at 5 uM pretreated for 1 hr followed by Escherichia coli stimulation and measured up to 24 hrs by ELISA analysis; method in brief: as §5
OCI-AML2 [22] = assay: Antiinflammatory activity against Escherichia coli-stimulated human OCI-AML2 cells assessed reduction in IL-1beta level measured at 24 hrs by ELISA analysis; format: functional, cell-based; method in brief: as §3
THP-1 [23] = assay: Inhibition of human Escherichia coli stimulated monocyte activation in human THP-1 cells assessed as suppression of CD14 expression level at 5 uM pretreated for 1 hr and measured up to 24 hrs; format: functional, cell-based
[24] = molecular target: Mitogen-activated protein kinase 14 (Homo sapiens) (UniProt Q16539); conditions: THP-1, dose 5.0 µM, time 1.15 hrs
THP-1 [25] = assay: Inhibition of human Escherichia coli stimulated monocyte activation in human THP-1 cells assessed as decrease in CD44 expression level at 5 uM pretreated for 1 hr and measured up to 24 hrs; format: functional, cell-based
THP-1 [26] = assay: Inhibition of human Escherichia coli stimulated monocyte activation in human THP-1 cells assessed as suppression of CD11c expression level at 5 uM pretreated for 1 hr and measured up to 24 hrs by flow cytometric analysis; format: functional, cell-based
THP-1 [27] = assay: Antiinflammatory activity against LPS-stimulated human THP-1 cells assessed as reduction in TNFalpha level pretreated for 1 hr followed by LPS stimulation and measured upto 24 hrs by ELISA analysis; format: functional, cell-based; method in brief: as §4
[28] = molecular target: Mitogen-activated protein kinase 14 (Homo sapiens) (UniProt Q16539); conditions: THP-1, dose 5.0 µM, time 1.15 hrs; remark: listed apart in the source
THP-1 [29] = assay: Inhibition of human Escherichia coli stimulated monocyte activation in human THP-1 cells assessed as decrease in TLR2 expression level at 5 uM pretreated for 1 hr and measured up to 24 hrs; format: functional, cell-based; method in brief: as §2
THP-1 [30] = assay: Inhibition of human Escherichia coli stimulated monocyte activation in human THP-1 cells assessed as decrease in IL-1beta expression level at 5 uM pretreated for 1 hr and measured up to 24 hrs; format: functional, cell-based; method in brief: as §2
THP-1 [31] = assay: Inhibition of human Escherichia coli stimulated monocyte activation in human THP-1 cells assessed as suppression of CD54 expression level at 5 uM pretreated for 1 hr and measured up to 24 hrs by flow cytometric analysis; format: functional, cell-based
THP-1 [32] = assay: Inhibition of P38 MAPK pathway in Escherichia coli-stimulated human THP-1 cells assessed as reduction in IL-1beta expression at 5 uM pretreated for 1 hr followed by Escherichia coli stimulation and measured upto 24 hrs by ELISA analysis; method in brief: as §5
OCI-AML2 [33] = assay: Inhibition of MK2 in Escherichia coli-stimulated human OCI-AML2 cells assessed as reduction inMK2 phosphorylation pretreated for 1 hr followed by Escherichia coli stimulation and measured up to 15 mins by western blot analysis; format: cell-based; conditions: time 1.15 hrs
THP-1 [34] = assay: Inhibition of human Escherichia coli stimulated monocyte activation in human THP-1 cells assessed as suppression of CD49a expression level at 5 uM pretreated for 1 hr and measured up to 24 hrs by flow cytometric analysis; format: functional, cell-based
THP-1 [35] = assay: Inhibition of cell adhesion in human Escherichia coli stimulated-THP-1 cells by crystal violet staining based assay; format: functional
Method in brief: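 E. coli-stimulated THP-1 cells washed twice with PBS, fixed 15 min in 4% paraformaldehyde, stained 10 min with 5 mg/mL crystal violet, lysed 30 min in 2% SDS. Absorbance read at 550 nm; four biological replicates.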

Sequence of Mitogen-activated protein kinase 14 (Homo sapiens) (Q16539 whole entry): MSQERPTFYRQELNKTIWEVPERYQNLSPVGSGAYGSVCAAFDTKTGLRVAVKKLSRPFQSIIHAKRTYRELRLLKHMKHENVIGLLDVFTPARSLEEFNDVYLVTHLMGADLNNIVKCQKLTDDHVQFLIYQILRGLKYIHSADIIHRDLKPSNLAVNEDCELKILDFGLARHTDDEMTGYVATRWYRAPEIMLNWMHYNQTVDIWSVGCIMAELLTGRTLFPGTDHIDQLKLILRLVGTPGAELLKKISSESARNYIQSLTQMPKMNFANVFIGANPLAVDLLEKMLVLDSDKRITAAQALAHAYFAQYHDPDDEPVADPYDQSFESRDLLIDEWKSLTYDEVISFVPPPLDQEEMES
Sequence of MAP kinase-activated protein kinase 2 (Homo sapiens) (P49137 whole entry, looked up): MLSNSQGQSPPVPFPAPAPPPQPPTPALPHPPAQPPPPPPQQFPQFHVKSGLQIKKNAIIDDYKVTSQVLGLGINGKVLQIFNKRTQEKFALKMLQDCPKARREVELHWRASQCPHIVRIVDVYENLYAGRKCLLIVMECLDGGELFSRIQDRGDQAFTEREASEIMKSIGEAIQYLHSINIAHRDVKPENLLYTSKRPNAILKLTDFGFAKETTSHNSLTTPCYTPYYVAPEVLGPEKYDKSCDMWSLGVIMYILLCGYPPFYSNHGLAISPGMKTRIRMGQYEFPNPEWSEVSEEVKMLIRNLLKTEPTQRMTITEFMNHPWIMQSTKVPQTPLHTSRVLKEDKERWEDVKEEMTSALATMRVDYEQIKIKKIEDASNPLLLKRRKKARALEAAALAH

Cc1c(F)cc(C(=O)NC2CC2)cc1-c1ccc(C(=O)NCC(C)(C)C)cn1
inhibition [1]: Active | Activity (THP-1 [2]): Active

Cc1ccc(C(=O)Nc2ccc(CN3CCN(C)CC3)c(C(F)(F)F)c2)cc1C#Cc1cnc2cccnn12
Activity [3]: Active

Cc1cn(-c2cc(NC(=O)c3ccc(C)c(Nc4nccc(-c5cccnc5)n4)c3)cc(C(F)(F)F)c2)cn1 [NILOTINIB]
inhibition (THP-1 [4]): Active | Activity (OCI-AML2 [5]): Active | inhibition [6]: Active | pIC50 (THP-1 [7]): 6.40 | Activity (THP-1 [8]): Active | Activity (THP-1 [9]): Active | inhibition (THP-1 [10]): Active | inhibition (THP-1 [11]): Active | inhibition (NCI-H929): Active | inhibition (THP-1 [12]): Active | inhibition (THP-1 [13]): Active | inhibition (THP-1 [14]): Active | inhibition (THP-1 [15]): Active | inhibition (THP-1 [16]): Active | Activity (THP-1 [17]): Active | Activity [18]: Active | Activity [3]: Active | Activity (OCI-AML2 [19]): Active | Activity (THP-1 [20]): Active | Activity (Monocyte): Active | inhibition (THP-1 [21]): Active | Activity (OCI-AML2 [22]): Active | inhibition (THP-1 [23]): Active | Tm [24]: 60.7 °C | inhibition (THP-1 [25]): Active | inhibition (THP-1 [26]): Active | Activity (THP-1 [27]): Active | Tm [28]: 55.1 °C | inhibition (THP-1 [29]): Active | inhibition (THP-1 [30]): Active | inhibition (THP-1 [31]): Active | inhibition (THP-1 [32]): Active | inhibition (OCI-AML2 [33]): Active | inhibition (THP-1 [34]): Active | inhibition (THP-1 [35]): Active
